The full list was thinned out, with hits kept by preference.
T cruzi growth-1: T. cruzi proliferation inhibition. T. cruzi beta-gal in NIH3T3, GalScreen luminescence, 90 h. inhibition, % at 8.34 µM. 77,000 tested, 5.9% active. AID 624255;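 active means mean inhibition above about 93%, with at least 55% of replicates each passing it, limit read from the data, passing the limit was not always enough; inconclusive means only one of those two conditions holds; inactive means neither condition holds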
IDH1 R132H inh: inhibitors of human IDH1 R132H | 70,000 tested, 0.18% active | IDH1 R132H reductase, diaphorase/resazurin fluorescence, 60 min | inhibition, % at 10 µM; in the data active means inhibition above about 34%; inconclusive means no clear call, values can overlap the other calls; inactive means below about 11%
Target sequence (O75874 whole entry R132H): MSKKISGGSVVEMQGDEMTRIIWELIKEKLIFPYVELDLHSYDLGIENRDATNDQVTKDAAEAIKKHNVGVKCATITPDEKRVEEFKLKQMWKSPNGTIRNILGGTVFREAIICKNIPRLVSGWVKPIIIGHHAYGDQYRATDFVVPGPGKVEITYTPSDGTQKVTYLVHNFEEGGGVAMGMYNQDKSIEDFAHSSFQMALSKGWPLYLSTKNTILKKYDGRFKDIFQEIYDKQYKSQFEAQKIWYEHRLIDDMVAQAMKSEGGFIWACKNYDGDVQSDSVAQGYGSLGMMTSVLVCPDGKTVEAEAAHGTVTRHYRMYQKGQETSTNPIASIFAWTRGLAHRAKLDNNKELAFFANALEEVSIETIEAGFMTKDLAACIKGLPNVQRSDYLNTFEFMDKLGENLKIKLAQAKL
KDM4C inh: inhibitors of human demethylase GASC-1 KDM4C; Q9H3R0; inhibition, % at 12.5 µM; AID 720574; GST-KDM4C 2-372, H3K9me3 peptide, LANCE TR-FRET; 96,000 tested, 0.15% active;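 active means mean replicate inhibition above about 25%, with at least 55% of replicates also reaching it, limit read from the data, passing the limit was not always enough; inconclusive means only one of those two conditions met; inactive means neither condition met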
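reagent = H3K9me3 peptide substrate, Fe(II), 2-oxoglutarate | system = GST-tagged GASC-1 (JMJD2C) catalytic fragment, aa 2-372 | amount = enzyme final amount 10 nM | read-out = Fall in 671/618 emission ratio as inhibition | medium = HEPES buffer, pH 7.5, plus ascorbate | schedule = 30 min reaction, 60 min detection, RT | measured by = LANCE TR-FRET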
T cruzi growth-2: Trypanosoma cruzi proliferation inhibition | shares compounds with T cruzi growth-1 | 5,600 tested, 72% active | T. cruzi beta-gal in NIH3T3, GalScreen luminescence, 90 h | inhibition, % at 8.35 µM;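 active means mean replicate inhibition above about 95% and at least 55% of replicates individually reaching it, limit read from the data; inconclusive means only one of the two criteria is met; inactive means neither criterion is met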
T cruzi growth-3: inhibitors of T. cruzi proliferation; shares compounds with T cruzi growth-1; T. cruzi beta-gal in NIH3T3, GalScreen luminescence, 90 h; inhibition, % at 2.09 µM; 5,600 tested, 21% active;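 active means mean inhibition above about 95%, with at least 55% of replicates also reaching it, limit read from the data; inconclusive means meets just one of the two conditions; inactive means meets neither condition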
NIH3T3 tox: cytotoxicity in mouse NIH/3T3 fibroblasts; NIH/3T3 viability, CellTiter-Glo ATP luminescence, 90 h; cytotoxicity (signal decrease), % at 8.35 µM; 5,600 tested, 14% active; shares compounds with T cruzi growth-1; AID 651742;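 active means mean signal decrease across replicates above about 35% based on untreated-well scatter, with enough replicates individually passing, limit read from the data; inconclusive means no rule stated though some were filed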
NIH3T3 tox 2: kills mouse NIH/3T3 fibroblasts | shares compounds with T cruzi growth-1 | NIH/3T3 viability, CellTiter-Glo ATP luminescence, 90 h | AID 651744 | 5,600 tested, 56% active | inhibition, % at 24.9 µM;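 active means mean loss of cell viability signal at or above a set limit, and enough replicates individually reaching it; inconclusive means meets only the mean limit or only the replicate share; inactive means meets neither condition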
Of the large screens only hits and unclear results are named; the others gave an inactive call (follow-up assays come after a bar, where shown).

COc1ccc(S(=O)(=O)Nc2ccc3c(c2)C(=O)N([C@H](C)CO)C[C@H](C)[C@H](CN(C)S(=O)(=O)c2cccs2)OCCCC[C@H](C)O3)cc1	T cruzi growth-1 inconclusive (no result: IDH1 R132H inh) | T cruzi growth-2 106 | T cruzi growth-3 inactive | NIH3T3 tox inactive | NIH3T3 tox 2 inactive
CCCC#Cc1cnc2c(c1)C(=O)N([C@H](C)CO)C[C@H](C)[C@H](CN(C)S(=O)(=O)c1ccccc1)O2	none
CS(=O)(=O)N(CC(=O)Nc1ccc(Oc2ccccc2)cc1)c1ccc(F)c(Cl)c1	none (no result: T cruzi growth-1, KDM4C inh)
C[C@@H]1CCCCO[C@@H](CN(C)C)[C@@H](C)CN([C@H](C)CO)C(=O)c2cc(NC(=O)CCCCCC(=O)Nc3ccccc3N)ccc2O1	none (no result: T cruzi growth-1, IDH1 R132H inh)
CC(Oc1ccc(Cl)cc1Cl)C(=O)Nc1cccc(Cl)c1N1CCOCC1 (stereo not given)	none (no result: T cruzi growth-1, KDM4C inh)
CO[C@H]1CN(C)C(=O)c2ccc(NS(=O)(=O)c3cccc(F)c3)cc2OC[C@@H](C)N(Cc2cc(F)ccc2F)C[C@H]1C	none (no result: T cruzi growth-1)
COCC#Cc1ccc([C@@H]2[C@@H](CO)N3CCCCN(Cc4cccnc4)C[C@H]23)cc1	none (no result: IDH1 R132H inh)
CCC(=O)N1CC[C@@H]2[C@H]1c1cc(-c3ccccc3F)ccc1N(C)[C@@H]2CO	T cruzi growth-1 100 (no result: IDH1 R132H inh) | T cruzi growth-2 104 | T cruzi growth-3 inactive | NIH3T3 tox inactive | NIH3T3 tox 2 inactive
Cc1ccc(N(C(C)C(=O)Nc2ccccc2F)S(C)(=O)=O)cc1 (stereo not given)	none (no result: T cruzi growth-1, KDM4C inh)
CCOc1ccc2ccccc2c1C(=O)NCc1cccnc1	none (no result: T cruzi growth-1, KDM4C inh)
CCc1nc(SCC(=O)Nc2c(C)cc(C)cc2[N+](=O)[O-])n[nH]1	none (no result: T cruzi growth-1, KDM4C inh)
C[C@H](CO)N1C[C@H](C)[C@@H](CN(C)S(=O)(=O)c2ccc(Cl)cc2)OCCCC[C@H](C)Oc2ccc(NC(=O)Cc3ccccc3)cc2C1=O	none (no result: IDH1 R132H inh)
O=C(C[C@H]1CC[C@@H]2[C@H](COC[C@@H](O)CN2C(=O)c2ccncc2)O1)NC1CCC1	T cruzi growth-1 97 (no result: IDH1 R132H inh) | T cruzi growth-2 inactive | T cruzi growth-3 inactive | NIH3T3 tox inactive | NIH3T3 tox 2 inactive
CC(C(=O)Nc1cc(C(F)(F)F)ccc1Cl)n1cc([N+](=O)[O-])cn1 (stereo not given)	none (no result: T cruzi growth-1, KDM4C inh)
Cc1ccc(S(=O)(=O)N(C)C[C@H]2OCCCC[C@@H](C)Oc3ccc(NS(=O)(=O)c4ccc(F)cc4)cc3C(=O)N([C@H](C)CO)C[C@H]2C)cc1	T cruzi growth-1 108.9 | T cruzi growth-2 102.6 | T cruzi growth-3 inconclusive | NIH3T3 tox inactive | NIH3T3 tox 2 inactive
C[C@H](O)C#Cc1ccc([C@H]2[C@@H](CO)N3CCCCN(C(=O)Nc4ccccc4)C[C@H]23)cc1	T cruzi growth-1 109 (no result: IDH1 R132H inh) | T cruzi growth-2 inactive | T cruzi growth-3 inactive | NIH3T3 tox inactive | NIH3T3 tox 2 inactive
C[C@H]1CCCCO[C@H](CN(C)S(=O)(=O)c2ccc(F)cc2)[C@@H](C)CN([C@@H](C)CO)C(=O)c2cc(NS(=O)(=O)c3ccc(Cl)cc3)ccc2O1	T cruzi growth-1 99 | T cruzi growth-2 98 | T cruzi growth-3 inactive | NIH3T3 tox inactive | NIH3T3 tox 2 inactive
C[C@@H]1CCCCO[C@H](CN(C)C(=O)Nc2cccc3ccccc23)[C@@H](C)CN([C@H](C)CO)C(=O)c2cc(NC(=O)Nc3ccc(C(F)(F)F)cc3)ccc2O1	none
O=c1cc(-c2ccc(O)c(O)c2)c2c(O[C@@H]3O[C@H](CO)[C@@H](O)[C@H](O)[C@H]3O)cc(O)cc2o1	none (no result: T cruzi growth-1, KDM4C inh)
CO[C@@H]1CN(C)C(=O)c2cc(NC(C)=O)ccc2OC[C@H](C)N(C(=O)CC2CC2)C[C@H]1C	none
C[C@@H]1CN([C@@H](C)CO)C(=O)c2cccc(NC(=O)c3ccncc3)c2O[C@H]1CN(C)Cc1ccc2c(c1)OCO2	T cruzi growth-1 103 | T cruzi growth-2 97 | T cruzi growth-3 inactive | NIH3T3 tox inactive | NIH3T3 tox 2 27
C[C@@H]1CCCCO[C@H](CN(C)S(=O)(=O)c2ccc(F)cc2)[C@H](C)CN([C@H](C)CO)C(=O)c2cc(NS(=O)(=O)c3ccccc3)ccc2O1	T cruzi growth-1 104 (no result: IDH1 R132H inh) | T cruzi growth-2 114 | T cruzi growth-3 inactive | NIH3T3 tox inactive | NIH3T3 tox 2 inactive
Cc1ccc(S(=O)(=O)Nc2ccc3c(c2)CC(=O)N([C@@H](C)CO)C[C@@H](C)[C@@H](CN(C)Cc2ccc4c(c2)OCO4)O3)cc1	none
